Reference: ChEMBL document CHEMBL1121885, “Inhibition of inosinic acid dehydrogenase by 8-substituted purine nucleotides” (J Med Chem, 1981)

Target: T1, Inosine-5'-monophosphate dehydrogenase (Escherichia coli K-12, UniProt P0ADG7)
T1 sequence (P0ADG7 whole entry): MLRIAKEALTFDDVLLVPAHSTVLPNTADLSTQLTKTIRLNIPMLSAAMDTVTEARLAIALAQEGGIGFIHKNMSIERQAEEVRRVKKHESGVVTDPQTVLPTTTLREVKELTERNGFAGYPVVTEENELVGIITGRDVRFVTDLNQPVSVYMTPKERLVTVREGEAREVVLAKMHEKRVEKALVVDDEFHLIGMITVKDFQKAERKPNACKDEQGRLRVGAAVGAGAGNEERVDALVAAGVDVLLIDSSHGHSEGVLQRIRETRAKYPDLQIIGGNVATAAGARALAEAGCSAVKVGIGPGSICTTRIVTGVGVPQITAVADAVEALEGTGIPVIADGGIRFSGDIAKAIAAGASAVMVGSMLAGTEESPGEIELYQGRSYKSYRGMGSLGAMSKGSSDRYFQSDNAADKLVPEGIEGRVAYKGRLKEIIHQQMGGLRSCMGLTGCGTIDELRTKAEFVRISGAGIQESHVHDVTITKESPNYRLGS
Assay: Inhibition of inosine monophosphate dehydrogenase in Escherichia coli
Method in brief: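 E. coli B IMP-DH (0-40% ammonium sulfate fraction of frozen paste, redissolved in 0.05 M Tris pH 8.5). Enzyme-started, 25 °C, NADH rise at 360 nm; Ki from weighted fit to linear competitive equation.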

Structure (SMILES)	Ki
Nc1ncnc2c1nc(SCCc1ccc([N+](=O)[O-])cc1)n2C1O[C@H](COP(=O)(O)O)[C@@H](O)[C@H]1O (some centres not stated)	68 µM
Nc1ncnc2c1nc(SCc1ccc(Cl)cc1)n2C1O[C@H](COP(=O)(O)O)[C@@H](O)[C@H]1O (some centres not stated)	53 µM
CC(C)(C)c1ccc(CSc2nc3c(=O)[nH]cnc3n2C2O[C@H](COP(=O)(O)O)[C@@H](O)[C@H]2O)cc1 (some centres not stated)	129 µM
Nc1ncnc2c1ncn2[C@@H]1O[C@H](COP(=O)(O)O)[C@@H](O)[C@H]1O [ADENOSINE PHOSPHATE]	450 µM
O=c1[nH]cnc2c1nc(Br)n2C1O[C@H](COP(=O)(O)O)[C@@H](O)[C@H]1O (some centres not stated)	271 µM
Nc1ncnc2c1nc(SCc1ccccc1)n2C1O[C@H](COP(=O)(O)O)[C@@H](O)[C@H]1O (some centres not stated)	124 µM
Nc1ncnc2c1nc(SCc1cc([N+](=O)[O-])cc([N+](=O)[O-])c1)n2C1O[C@H](COP(=O)(O)O)[C@@H](O)[C@H]1O (some centres not stated)	21 µM
O=P(O)(O)OC[C@H]1OC(n2c(NCc3ccccc3)nc3c(O)ncnc32)[C@H](O)[C@@H]1O (some centres not stated)	236 µM
Nc1ncnc2c1nc(SCc1cccc([N+](=O)[O-])c1)n2C1O[C@H](COP(=O)(O)O)[C@@H](O)[C@H]1O (some centres not stated)	47 µM
Nc1ncnc2c1nc(Br)n2[C@@H]1O[C@H](COP(=O)(O)O)[C@@H](O)[C@H]1O	161 µM
COc1ccc(CSc2nc3c(=O)[nH]cnc3n2C2O[C@H](COP(=O)(O)O)[C@@H](O)[C@H]2O)cc1 (some centres not stated)	41 µM
Nc1ncnc2c1nc(SCc1ccc(C(=O)O)cc1)n2C1O[C@H](COP(=O)(O)O)[C@@H](O)[C@H]1O (some centres not stated)	196 µM
Nc1ncnc2c1nc(SCc1ccc(F)cc1)n2C1O[C@H](COP(=O)(O)O)[C@@H](O)[C@H]1O (some centres not stated)	74 µM
Nc1ncnc2c1nc(SCCCc1ccccc1)n2C1O[C@H](COP(=O)(O)O)[C@@H](O)[C@H]1O (some centres not stated)	64 µM
Nc1ncnc2c1nc(NCc1ccccc1)n2C1O[C@H](COP(=O)(O)O)[C@@H](O)[C@H]1O (some centres not stated)	275 µM
Nc1ncnc2c1nc(S)n2C1O[C@H](COP(=O)(O)O)[C@@H](O)[C@H]1O (some centres not stated)	98 µM

Structure (SMILES)	Ki
O=c1[nH]cnc2c1nc(SCc1ccc(Cl)cc1)n2C1O[C@H](COP(=O)(O)O)[C@@H](O)[C@H]1O (some centres not stated)	29 µM
O=[N+]([O-])c1ccc(CSc2nc3c(O)ncnc3n2C2O[C@H](COP(=O)(O)O)[C@@H](O)[C@H]2O)cc1 (some centres not stated)	26 µM
N#Cc1ccc(CSc2nc3c(O)ncnc3n2C2O[C@H](COP(=O)(O)O)[C@@H](O)[C@H]2O)cc1 (some centres not stated)	19 µM
CC(C)(C)c1ccc(CSc2nc3c(N)ncnc3n2C2O[C@H](COP(=O)(O)O)[C@@H](O)[C@H]2O)cc1 (some centres not stated)	130 µM
O=c1[nH]cnc2c1nc(SCc1ccccc1)n2C1O[C@H](COP(=O)(O)O)[C@@H](O)[C@H]1O (some centres not stated)	46 µM
COc1ccc(CSc2nc3c(N)ncnc3n2C2O[C@H](COP(=O)(O)O)[C@@H](O)[C@H]2O)cc1 (some centres not stated)	84 µM
CCCCCSc1nc2c(N)ncnc2n1C1O[C@H](COP(=O)(O)O)[C@@H](O)[C@H]1O (some centres not stated)	84 µM
Nc1ncnc2c1nc(SCc1ccc([N+](=O)[O-])cc1Cl)n2C1O[C@H](COP(=O)(O)O)[C@@H](O)[C@H]1O (some centres not stated)	17 µM
N#Cc1ccc(CSc2nc3c(N)ncnc3n2C2O[C@H](COP(=O)(O)O)[C@@H](O)[C@H]2O)cc1 (some centres not stated)	58 µM
Nc1ncnc2c1nc(Sc1ccccc1)n2C1O[C@H](COP(=O)(O)O)[C@@H](O)[C@H]1O (some centres not stated)	137 µM
O=[N+]([O-])c1ccc(CCSc2nc3c(O)ncnc3n2C2O[C@H](COP(=O)(O)O)[C@@H](O)[C@H]2O)cc1 (some centres not stated)	54 µM
O=P(O)(O)OC[C@H]1OC(n2c(Sc3ccccc3)nc3c(O)ncnc32)[C@H](O)[C@@H]1O (some centres not stated)	68 µM
Nc1ncnc2c1nc(SCc1ccc([N+](=O)[O-])cc1)n2C1O[C@H](COP(=O)(O)O)[C@@H](O)[C@H]1O (some centres not stated)	52 µM
Nc1ncnc2c1nc(Sc1ccc(Cl)cc1)n2C1O[C@H](COP(=O)(O)O)[C@@H](O)[C@H]1O (some centres not stated)	70 µM
O=c1[nH]cnc2c1nc(Sc1cccc(C(F)(F)F)c1)n2C1O[C@H](COP(=O)(O)O)[C@@H](O)[C@H]1O (some centres not stated)	105 µM
Nc1ncnc2c1nc(SCCc1ccccc1)n2C1O[C@H](COP(=O)(O)O)[C@@H](O)[C@H]1O (some centres not stated)	91 µM
